Screens (PubChem BioAssay)
SIAE inh: human SIAE inhibition, primary screen; Q9HAT2; SIAE FP-Rh probe binding, fluorescence polarization; inhibition, % at 9.66 µM; 370,000 tested, 0.69% active;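 active = inhibition above a cutoff: mean of compounds within the control limits plus 3 SD of those, cut at about 17% in these data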
MBD2 DNA inh: inhibitors of human MBD2 binding to methylated oligonucleotide. inhibition, % at 4.4 µM. AID 686964. TR-FRET. 370,000 tested, 0.31% active; in the data active = inhibition above about 13%
Target sequence (Q9UBB5 whole entry, looked up): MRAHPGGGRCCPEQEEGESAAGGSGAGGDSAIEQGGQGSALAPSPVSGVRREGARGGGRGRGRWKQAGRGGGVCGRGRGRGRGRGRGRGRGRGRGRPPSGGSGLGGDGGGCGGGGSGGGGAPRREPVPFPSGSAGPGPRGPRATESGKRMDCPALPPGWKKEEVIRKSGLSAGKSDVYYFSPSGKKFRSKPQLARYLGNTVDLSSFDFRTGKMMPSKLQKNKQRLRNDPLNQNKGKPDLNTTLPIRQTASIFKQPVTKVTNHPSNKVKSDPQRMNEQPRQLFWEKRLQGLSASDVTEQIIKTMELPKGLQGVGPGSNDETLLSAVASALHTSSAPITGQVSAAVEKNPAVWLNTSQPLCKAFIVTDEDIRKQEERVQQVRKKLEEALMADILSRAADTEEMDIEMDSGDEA
UHRF1 MBD2 ctr: blocks human UHRF1 binding to methylated DNA; Q96T88; UHRF1 binding to methylated oligo, TR-FRET; inhibition, % at 4.4 µM; 370,000 tested, 0.75% active; AID 687016; in the data active = inhibition above about 21%;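 note: UHRF1 SRA domain binding a hemimethylated CpG hairpin DNA probe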
PRMT1 FP inh: inhibitors of human PRMT1; Q99873; 370,000 tested, 1.3% active; AID 652257; inhibition, % at 2.79 µM; recombinant PRMT1, activity-based probe fluorescence polarization;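 active = inhibition above about 21% made by adding two undisclosed values, limit read from the data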
LEDGF integ inh: blocks HIV-1 LEDGF/p75-dependent DNA integration; TR-FRET IN-LEDGF/p75 DNA integration, Eu/Cy5; inhibition, % at 3.7 µM; 370,000 tested, 0.64% active;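 active = inhibition above the screen-wide mean plus 3 SD, cut at about 13% in these data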;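 note: signal is the Cy5 over europium emission ratio at 671 and 618 nm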
TDP2 inh: TDP2 (human) inhibition, absorbance primary screen. O95551. recombinant TDP2, T5PNP hydrolysis, p-nitrophenol absorbance 415 nm. inhibition, % at 12.8 µM. 370,000 tested, 0.34% active. AID 720702;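 active = inhibition above the mean of all tested compounds plus 3 SD, set per campaign, cut at about 25% in these data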
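Evaluation: % inhibition relative to enzyme-containing and enzyme-free wells. Material: recombinant human TDP2. Benchmarks: enzyme-free and DMSO wells. Timing: enzyme reaction with compound for 2 h at 37 °C. Compound dosing: 12.8 µM only. Measured by: p-Nitrophenol epi absorbance. Reagent: T5PNP substrate at 5 mM, a TopII-DNA adduct mimic. Replication: single well per compound.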
UHRF1 ctr MBD2: UHRF1 methyl-oligo binding inhibition as MBD2 counter-screen; shares compounds with MBD2 DNA inh; UHRF1 binding to methylated oligonucleotide, TR-FRET; inhibition, % at 4.4 µM; 1,000 tested, 25% active; AID 720530; in the data active = inhibition above about 21%;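 note: UHRF1 SRA domain binding a labeled hemimethylated CpG hairpin DNA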
MBD2 confirm: confirmation of human MBD2-DBD methylated oligonucleotide binding inhibitors. 1,000 tested, 26% active. TR-FRET MBD2-DBD binding to methylated oligonucleotide. shares compounds with MBD2 DNA inh. inhibition, % at 4.4 µM
TDP2 inh conf: confirmation of human TDP2 inhibitors; inhibition, % at 12.8 µM; 1,100 tested, 22% active; recombinant human TDP2, absorbance read-out; shares compounds with TDP2 inh; in the data active = inhibition above about 25%
IN multimer act: activates HIV-1 integrase multimerization in LEDGF counter-screen. shares compounds with LEDGF integ inh. TR-FRET HIV-1 integrase multimerization, biochemical. activation, % at 7.7 µM. 2,000 tested, 17% active; in the data active = activation above about 8.9%
TRFRET interf: counter-screen for LEDGF/p75 integration inhibitors: TR-FRET optical interference | shares compounds with LEDGF integ inh | TR-FRET optical interference counterscreen, HIV-1 IN multimerization | inhibition, % at 7.7 µM | 2,000 tested, under 10 active;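 active = inhibition above the mean over all tested compounds plus 3 SD, which no compound reached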
LEDGF integ conf: confirmation of HIV-1 LEDGF/p75-dependent integration inhibitors | shares compounds with LEDGF integ inh | TR-FRET LEDGF/p75-dependent HIV-1 integration, biochemical | inhibition, % at 3.7 µM | 2,000 tested, 36% active | AID 1053136
SIAE inh conf: human SIAE inhibition, confirmation | SIAE FP-Rh activity-based probe, fluorescence polarization | shares compounds with SIAE inh | AID 1117263 | inhibition, % at 9.66 µM | 2,300 tested, 13% active;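 active = mean inhibition of the replicates above the hit cutoff set in the primary screen, cut at about 17% in these data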;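 note: inhibitors lower polarization as more probe stays unbound to SIAE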
A number is an active result; - = inactive; . = not tested or not shown. Shown are actives, neighbours in structure and some others; about 3.3% of the full set was active somewhere. Cut-off read from the data, not from the text of the source, unless noted: active = inhibition above about 14%; inactive = the rest.

SMILES	SIAE inh	MBD2 DNA inh	UHRF1 MBD2 ctr	PRMT1 FP inh	LEDGF integ inh	TDP2 inh	UHRF1 ctr MBD2	MBD2 confirm	IN multimer act	TRFRET interf	LEDGF integ conf	others
O=[N+]([O-])c1cccc(I)c1	-	59.2	88.1	-	65.3	-	-	-	-	-	-
O=C(O)c1ccc(N2C(=O)CSC2=S)cc1	-	-	-	-	-	-	.	.	.	.	.
CC12CCC(C/C1=N\N=C1\NC(=O)/C(=C\c3ccc(Cl)cc3)S1)C2(C)C (stereo not drawn)	-	13	-	-	-	-	-	-	.	.	.
COc1cccc(-n2c(SCC(=O)NCCc3ccccc3)nnc2-c2ccoc2C)c1	-	17	28	-	14	-	-	-	-	-	-
Cc1ccc(S(=O)(=O)Oc2ccccc2[N+](=O)[O-])cc1	-	14	-	-	35	-	-	-	-	-	-
C=C(C)C(=O)Oc1ccc(N=Nc2ccc(C)cc2)ccc1=O	18.0	37.6	61.6	-	17.7	-	66.5	43.3	31.1	-	26.1	SIAE inh conf=-
O=C(/C=C/c1ccco1)NC(=S)NNC(=O)c1ccco1	-	-	-	-	-	-	.	.	.	.	.
CC1(OC(=O)c2cccs2)C(=O)C=C2C=C(C3CC3)OC=C2C1=O (stereo not drawn)	-	-	-	-	-	-	.	.	.	.	.
O=C(NCCc1ccccc1)OCc1cn(Cc2ccc(F)cc2)nn1	-	-	-	-	-	-	.	.	.	.	.
COCCN(C(=O)CN1CCCc2ccccc21)c1c(N)n(Cc2ccccc2)c(=O)[nH]c1=O	-	-	-	-	-	-	.	.	.	.	.
Cc1c(Br)c(O)c(Br)c2sc(=O)oc12	28.9	15.8	33.0	80.3	55.2	42.0	-	-	-	-	13.7	TDP2 inh conf=-;SIAE inh conf=-
CN(CC(=O)Nc1ccc(N2CCOCC2)cc1)C(=O)CCNC(=O)c1ccccc1Cl	-	14	-	-	-	-	-	-	.	.	.
COC(=O)c1ccc(Oc2ccc3nnc(C)n3n2)cc1	-	13	-	-	-	-	-	-	.	.	.
O=c1oc2c(-c3ccc([N+](=O)[O-])cc3)cc(O)cc2s1	-	21.4	29.8	77.9	24.8	-	-	-	-	-	-
O=C(NC1CCCCN(Cc2ccc(Cl)cc2)C1=O)c1c(F)cccc1F (stereo not drawn)	-	-	-	-	-	-	.	.	.	.	.
O=C(COC(=O)c1cccnc1)c1ccc(Cl)c(Cl)c1	-	-	-	-	-	-	.	.	.	.	.
NN1C(=O)/C(=C\c2ccco2)SC1=S	-	17.4	63.3	43.2	54.7	-	-	-	-	-	-
CCOc1ccc(NC(=O)CN(C)C(=O)c2cc3c(s2)CCC3)cc1OCC	-	17.1	26.8	-	16.4	-	23.6	20.3	13.7	-	17.9
COc1ccc(/C=N\NC(=S)SCN2C(=O)C3CCC(C)(C2=O)C3(C)C)cc1 (stereo not drawn)	-	48	-	-	-	-	-	-	.	.	.
CCCCn1nnnc1C1(C)CCC(=O)N1CCCn1ccnc1 (stereo not drawn)	-	13.7	-	-	16.0	-	-	15.8	-	-	-
Cc1ccc(CNC(=O)OC2CC3CC2[C@H]2CCCCN2C3=O)cc1 (stereo partly drawn)	-	-	-	-	-	-	.	.	.	.	.
Cc1ccc(CNC(=O)c2ccc(S(=O)(=O)N3CCCCC3)cc2)cc1	-	-	-	-	-	-	.	.	.	.	.
CCNC(=O)N(C)[C@H]1C[C@H]2c3[nH]c4c(-c5ccccc5)cccc4c3CCN2C(=O)[C@H]1[C@H](C)O	-	-	-	-	-	-	.	.	.	.	.
O=c1c2cc3cc(Cl)ccc3nc2ncn1Cc1ccc(Oc2ccccc2)cc1	-	-	-	-	-	-	.	.	.	.	.
c1ccc(CNc2c3ccccc3nc3ccccc23)cc1	-	-	-	-	-	-	.	.	.	.	.
SMILES	SIAE inh	MBD2 DNA inh	UHRF1 MBD2 ctr	PRMT1 FP inh	LEDGF integ inh	TDP2 inh	UHRF1 ctr MBD2	MBD2 confirm	IN multimer act	TRFRET interf	LEDGF integ conf	others
COC(=O)C1CN(Cc2cn(Cc3ccccc3)nn2)CCS(=O)(=O)N1Cc1ccc(C)cc1 (stereo not drawn)	-	-	-	-	-	-	.	.	.	.	.
O=S(=O)(c1cc(O)ccc1O)c1cccc2c(S(=O)(=O)c3cc(O)ccc3O)cccc12	-	20.3	32.9	-	16.2	-	36.9	16.9	21.6	-	41.4
Fc1ccc(-c2nc3c(Cl)cc(C(F)(F)F)cn3c2Cc2ccccc2)cc1	-	-	-	-	-	-	.	.	.	.	.
C[C@@H]1[C@H](c2ccccc2)OC(O)([C@H](Cc2ccccc2)NC(=O)OC(C)(C)C)CN1C (stereo partly drawn)	-	-	-	-	-	-	.	.	.	.	.
O=C(Nc1ccc2c(c1)OCO2)c1cccs1	-	40	-	-	-	-	-	-	.	.	.
CC(=O)N1CCN(C2=Nc3ccccc3Sc3ccccc32)CC1	-	-	-	-	-	-	.	.	.	.	.
Cc1cc2nc3c(=O)[nH]c(=S)[nH]c3nc2cc1NC(=O)C(F)(F)F	21.4	33.0	27.5	164.8	74.1	-	-	-	11.8	-	-	SIAE inh conf=-
Cc1ccc(CNC(=O)c2ccc(CS(=O)(=O)c3ccccc3C)o2)cc1	-	33	-	-	-	-	-	-	.	.	.
c1coc(-c2nnc(-c3ccco3)nn2)c1	-	33.3	77.5	46.5	61.2	-	77.2	34.8	11.5	-	85.8
COC(=O)c1cc(S(=O)(=O)N2CCOCC2)c(Cl)cc1N1CCOCC1	-	-	-	-	-	-	.	.	.	.	.
COCc1cccc(-c2cc(C(=O)OC)c3n(c2=O)CCC3)c1	-	-	-	-	-	-	.	.	.	.	.
C[C@H]1CN([C@@H](C)CO)C(=O)CCCn2nncc2CO[C@H]1CN(C)S(=O)(=O)c1ccc(-n2cccn2)cc1	-	16	-	-	-	-	-	-	.	.	.
